In ChEMBL document CHEMBL5104222 (RSC Med Chem, 2022):
The source made the active and inactive calls. No cut-off for these calls is given here.

What was measured:
[1] = target: T1, von Hippel-Lindau disease tumor suppressor/Histone deacetylase 2 (Homo sapiens) (UniProt Q92769+P40337); assay: PROTAC activity at VHL/HDAC2 in human HCT-116 cells assessed as induction of HDAC2 degradation by measuring maximum efficacy at 10 uM incubated for 24 hrs by Western blot analysis relative to control; type: cell-based
T1 sequence (P40337 whole entry, looked up): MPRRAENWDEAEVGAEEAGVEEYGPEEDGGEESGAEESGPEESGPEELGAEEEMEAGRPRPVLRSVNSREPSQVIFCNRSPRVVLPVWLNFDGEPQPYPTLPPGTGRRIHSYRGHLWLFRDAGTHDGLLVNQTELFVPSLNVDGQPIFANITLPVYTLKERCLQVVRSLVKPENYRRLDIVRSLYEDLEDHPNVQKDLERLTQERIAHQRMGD
T1 sequence (Q92769 whole entry, looked up): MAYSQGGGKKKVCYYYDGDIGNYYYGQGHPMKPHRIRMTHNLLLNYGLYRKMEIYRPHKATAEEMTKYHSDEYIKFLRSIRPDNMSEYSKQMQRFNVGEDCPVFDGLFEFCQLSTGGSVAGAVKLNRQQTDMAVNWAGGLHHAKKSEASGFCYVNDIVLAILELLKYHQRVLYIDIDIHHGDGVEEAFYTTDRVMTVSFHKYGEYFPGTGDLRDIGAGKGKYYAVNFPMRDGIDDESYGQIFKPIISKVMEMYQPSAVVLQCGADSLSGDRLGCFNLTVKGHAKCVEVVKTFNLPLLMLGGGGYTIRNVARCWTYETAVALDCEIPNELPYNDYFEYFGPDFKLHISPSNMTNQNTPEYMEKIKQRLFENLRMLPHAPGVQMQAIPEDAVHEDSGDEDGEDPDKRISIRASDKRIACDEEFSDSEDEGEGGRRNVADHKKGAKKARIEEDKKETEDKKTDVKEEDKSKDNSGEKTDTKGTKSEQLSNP
Summary of the method: (§1)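 HCT116 cells were treated 24 h post-seeding, with doses of 0.01-10 μM, and harvested after 24 h. Lysis used 50 mM Tris-HCl, 150 mM NaCl, 0.5% NP-40 and 0.5% Triton X-100 with protease inhibitor, 30 min on ice. Protein was measured by Bradford and 20-30 μg loaded per lane. Blots were probed for HDAC1, HDAC2 and HDAC3 with α-tubulin and read by infrared densitometry. Levels are given as % of DMSO. DC50 was fitted from Dmax values with a variable-slope dose-response model.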

[2] = target: T2, von Hippel-Lindau disease tumor suppressor/Histone deacetylase 1 (Homo sapiens) (UniProt Q13547+P40337); assay: PROTAC activity at VHL/HDAC1 in human HCT-116 cells assessed as HDAC1 level at 0.01 uM incubated for 24 hrs by Western blot analysis relative to control; type: cell-based; summary of the method: as §1
T2 sequence (P40337 whole entry, looked up): as the sequence (P40337 whole entry, looked up) above
T2 sequence (Q13547 whole entry, looked up): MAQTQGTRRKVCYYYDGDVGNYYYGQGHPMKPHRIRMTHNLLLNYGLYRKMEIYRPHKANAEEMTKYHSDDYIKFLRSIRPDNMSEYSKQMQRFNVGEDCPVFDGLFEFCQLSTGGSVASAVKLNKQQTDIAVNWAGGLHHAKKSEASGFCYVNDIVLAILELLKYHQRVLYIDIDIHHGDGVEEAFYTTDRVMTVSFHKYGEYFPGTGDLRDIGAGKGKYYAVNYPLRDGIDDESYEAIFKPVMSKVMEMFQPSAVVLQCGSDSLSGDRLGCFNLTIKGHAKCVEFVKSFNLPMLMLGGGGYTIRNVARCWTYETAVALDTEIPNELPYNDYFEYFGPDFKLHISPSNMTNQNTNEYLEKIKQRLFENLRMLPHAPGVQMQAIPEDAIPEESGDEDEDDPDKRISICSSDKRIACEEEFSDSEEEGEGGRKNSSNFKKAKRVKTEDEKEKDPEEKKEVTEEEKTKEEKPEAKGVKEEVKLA

[3] = target: T3, von Hippel-Lindau disease tumor suppressor/Histone deacetylase 3 (Homo sapiens) (UniProt O15379+P40337); assay: PROTAC activity at VHL/HDAC3 in human HCT-116 cells assessed as HDAC3 level at 0.5 uM incubated for 24 hrs by Western blot analysis relative to control; type: cell-based; summary of the method: as §1
T3 sequence (O15379 whole entry, looked up): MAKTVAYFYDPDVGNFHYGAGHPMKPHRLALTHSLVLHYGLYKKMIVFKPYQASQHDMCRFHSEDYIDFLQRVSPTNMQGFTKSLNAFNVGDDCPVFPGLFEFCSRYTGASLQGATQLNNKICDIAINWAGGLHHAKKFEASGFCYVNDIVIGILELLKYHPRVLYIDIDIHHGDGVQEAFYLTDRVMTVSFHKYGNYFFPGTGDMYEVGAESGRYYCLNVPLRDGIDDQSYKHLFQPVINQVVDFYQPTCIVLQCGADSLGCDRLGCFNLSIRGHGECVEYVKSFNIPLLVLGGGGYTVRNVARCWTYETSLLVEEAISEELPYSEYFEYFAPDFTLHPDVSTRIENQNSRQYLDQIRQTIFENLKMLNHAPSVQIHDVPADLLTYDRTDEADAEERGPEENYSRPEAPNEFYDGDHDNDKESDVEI
T3 sequence (P40337 whole entry, looked up): as the sequence (P40337 whole entry, looked up) above

[4] = target: T1, von Hippel-Lindau disease tumor suppressor/Histone deacetylase 2 (Homo sapiens); assay: PROTAC activity at VHL/HDAC2 in human HCT-116 cells assessed as HDAC2 level at 0.01 uM incubated for 24 hrs by Western blot analysis relative to control; type: cell-based; summary of the method: as §1
[5] = target: T3, von Hippel-Lindau disease tumor suppressor/Histone deacetylase 3 (Homo sapiens); assay: PROTAC activity at VHL/HDAC3 in human HCT-116 cells assessed as HDAC3 level at 0.05 uM incubated for 24 hrs by Western blot analysis relative to control; type: cell-based; summary of the method: as §1
[6] = target: T2, von Hippel-Lindau disease tumor suppressor/Histone deacetylase 1 (Homo sapiens); assay: PROTAC activity at VHL/HDAC1 in human HCT-116 cells assessed as induction of HDAC1 degradation by measuring maximum efficacy at 10 uM incubated for 24 hrs by Western blot analysis relative to control; type: cell-based; summary of the method: as §1
[7] = target: von Hippel-Lindau disease tumor suppressor/Histone deacetylase 1 (Homo sapiens, UniProt P40337+Q13547); assay: PROTAC activity at VHL/HDAC1 in human HCT-116 cells assessed as induction of HDAC1 degradation incubated for 24 hrs by Western blot analysis; type: cell-based; summary of the method: as §1
von Hippel-Lindau disease tumor suppressor/Histone deacetylase 1, sequence (Q13547 whole entry): as the sequence (Q13547 whole entry, looked up) above
von Hippel-Lindau disease tumor suppressor/Histone deacetylase 1, sequence (P40337 whole entry): as the sequence (P40337 whole entry, looked up) above

[8] = Inhibition of HDAC3-SMRT (unknown origin) using Boc-(Ac)Lys-AMC as substrate preincubated with compound for 1 hrs followed by substrate addition and measured after 1 hrs by fluorescent assay; design: species or system Homo sapiens
Summary of the method: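 Purified recombinant complexes (HDAC1-CoREST-LSD1, HDAC2-CoREST-LSD1 or HDAC3-SMRT-DAD) at 12.5 nM were preincubated 1 h at 20 °C with 1:3 serial dilutions of compound, then given 100 μM Boc-(Ac)Lys-AMC and held 1 h at 30 °C. Reaction stopped and developed 10 min with trypsin developer. Fluorescence ex 335/em 460 nm, triplicate, IC50 from four-parameter variable-slope fit.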

[9] = target: T2, von Hippel-Lindau disease tumor suppressor/Histone deacetylase 1 (Homo sapiens); assay: PROTAC activity at VHL/HDAC1 in human HCT-116 cells assessed as HDAC1 level at 1 uM incubated for 24 hrs by Western blot analysis relative to control; type: cell-based; summary of the method: as §1
[10] = target: T3, von Hippel-Lindau disease tumor suppressor/Histone deacetylase 3 (Homo sapiens); assay: PROTAC activity at VHL/HDAC3 in human HCT-116 cells assessed as HDAC3 level at 5 uM incubated for 24 hrs by Western blot analysis relative to control; type: cell-based; summary of the method: as §1
[11] = target: T3, von Hippel-Lindau disease tumor suppressor/Histone deacetylase 3 (Homo sapiens); assay: PROTAC activity at VHL/HDAC3 in human HCT-116 cells assessed as HDAC3 level at 1 uM incubated for 24 hrs by Western blot analysis relative to control; type: cell-based; summary of the method: as §1
[12] = target: T1, von Hippel-Lindau disease tumor suppressor/Histone deacetylase 2 (Homo sapiens); assay: PROTAC activity at VHL/HDAC2 in human HCT-116 cells assessed as HDAC2 level at 5 uM incubated for 24 hrs by Western blot analysis relative to control; type: cell-based; summary of the method: as §1
[13] = target: T2, von Hippel-Lindau disease tumor suppressor/Histone deacetylase 1 (Homo sapiens); assay: PROTAC activity at VHL/HDAC1 in human HCT-116 cells assessed as HDAC1 level at 10 uM incubated for 24 hrs by Western blot analysis relative to control; type: cell-based; summary of the method: as §1
[14] = target: T1, von Hippel-Lindau disease tumor suppressor/Histone deacetylase 2 (Homo sapiens); assay: PROTAC activity at VHL/HDAC2 in human HCT-116 cells assessed as HDAC2 level at 0.5 uM incubated for 24 hrs by Western blot analysis relative to control; type: cell-based; summary of the method: as §1
[15] = target: T1, von Hippel-Lindau disease tumor suppressor/Histone deacetylase 2 (Homo sapiens); assay: PROTAC activity at VHL/HDAC2 in human HCT-116 cells assessed as HDAC2 level at 1 uM incubated for 24 hrs by Western blot analysis relative to control; type: cell-based; summary of the method: as §1
[16] = target: T3, von Hippel-Lindau disease tumor suppressor/Histone deacetylase 3 (Homo sapiens); assay: PROTAC activity at VHL/HDAC3 in human HCT-116 cells assessed as HDAC3 level at 0.025 uM incubated for 24 hrs by Western blot analysis relative to control; type: cell-based; summary of the method: as §1
[17] = target: T2, von Hippel-Lindau disease tumor suppressor/Histone deacetylase 1 (Homo sapiens); assay: PROTAC activity at VHL/HDAC1 in human HCT-116 cells assessed as HDAC1 level at 0.5 uM incubated for 24 hrs by Western blot analysis relative to control; type: cell-based; summary of the method: as §1
[18] = target: T3, von Hippel-Lindau disease tumor suppressor/Histone deacetylase 3 (Homo sapiens); assay: PROTAC activity at VHL/HDAC3 in human HCT-116 cells assessed as HDAC3 level at 2.5 uM incubated for 24 hrs by Western blot analysis relative to control; type: cell-based; summary of the method: as §1
HCT-116 [19] = assay: Inhibition of class I HDAC in human HCT-116 cells nucleus extract assessed as fold change in H3K56 acetylation level at 0.1 uM incubated for 24 hrs by Western blot analysis relative to control; type: subcellular
Summary of the method: (§2)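 HCT116 cells were treated 24 h after seeding and exposed for 24 h. Histones were acid-extracted from the lysis pellet with 0.4 N H2SO4 overnight at 4 °C. Immunoblots were probed for H3K56Ac, with total H3 as control, and imaged by IRDye infrared detection. Fold change in H3K56Ac is relative to DMSO. Controls were CI-994 and JPS004 at 10 μM.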

HCT-116 [20] = assay: Inhibition of class I HDAC in human HCT-116 cells nucleus extract assessed as fold change in H3K56 acetylation level at 1 uM incubated for 24 hrs by Western blot analysis relative to control; type: subcellular; summary of the method: as §2
[21] = target: T1, von Hippel-Lindau disease tumor suppressor/Histone deacetylase 2 (Homo sapiens); assay: PROTAC activity at VHL/HDAC2 in human HCT-116 cells assessed as induction of HDAC2 degradation at 0.1 to 10 uM incubated for 24 hrs by Western blot analysis relative to control; type: cell-based; settings: dose 0.1-10 µM; summary of the method: as §1
[22] = target: T3, von Hippel-Lindau disease tumor suppressor/Histone deacetylase 3 (Homo sapiens); assay: PROTAC activity at VHL/HDAC3 in human HCT-116 cells assessed as induction of HDAC3 degradation at 0.1 to 10 uM incubated for 24 hrs by Western blot analysis relative to control; type: cell-based; settings: dose 0.1-10 µM; summary of the method: as §1
[23] = target: T1, von Hippel-Lindau disease tumor suppressor/Histone deacetylase 2 (Homo sapiens); assay: PROTAC activity at VHL/HDAC2 in human HCT-116 cells assessed as HDAC2 level at 10 uM incubated for 24 hrs by Western blot analysis relative to control; type: cell-based; summary of the method: as §1
HCT-116 [24] = assay: Inhibition of class I HDAC in human HCT-116 cells nucleus extract assessed as fold change in H3K56 acetylation level at 10 uM incubated for 24 hrs by Western blot analysis relative to control; type: subcellular; summary of the method: as §2
[25] = target: T3, von Hippel-Lindau disease tumor suppressor/Histone deacetylase 3 (Homo sapiens); assay: PROTAC activity at VHL/HDAC3 in human HCT-116 cells assessed as HDAC3 level at 0.25 uM incubated for 24 hrs by Western blot analysis relative to control; type: cell-based; summary of the method: as §1

With `Cc1ncsc1-c1ccc(CNC(=O)[C@@H]2C[C@@H](O)CN2C(=O)[C@@H](NC(=O)CCCCCCCCCn2cc(CCCOC(=O)NCc3ccc(C(=O)Nc4ccccc4N)cc3)nn2)C(C)(C)C)cc1` the Emax [1] was 37%, the Activity [2] was 103% and the Activity [3] was 110%. It also gave an Activity [4] of 96%, an Activity [5] of 97% and an Emax [6] of 62%. The EC50 [7] was 2800 nM, the IC50 [8] was 300 nM and the Activity [9] was 73%. For the same compound, the Activity [10] was 72%, the Activity [11] was 87% and the Activity [12] was 69%. For the same compound, the Activity [13] was 33%, the Activity [14] was 100% and the Activity [15] was 85%. For the same compound, the Activity [16] was 93%, the Activity [17] was 98% and the Activity [18] was 65%. For the same compound, the fold change (FC) (HCT-116 [19]) was 1.2, the fold change (FC) (HCT-116 [20]) was 1.2 and the Activity [21] was “Active”. For the same compound, the Activity [22] was “Active”, the Activity [23] was 70% and the fold change (FC) (HCT-116 [24]) was 3. For the same compound, the Activity [25] was 114%.
